{"data": "Experimental data collected from several papers", "CDK18": "Cyclin-dependent kinase 18 (CDK18, Homo sapiens, UniProt Q07002)", "CDK18 with cyclin Y": "Cyclin-dependent kinase 18, with cyclin Y (CDK18, Homo sapiens, UniProt Q07002)", "note": "Lines come from different studies, so protocols differ."}
{"SMILES": "Cc1ccc(C(=O)Nc2ccc(CN3CCN(C)CC3)c(C(F)(F)F)c2)cc1C#Cc1cnc2cccnn12", "target": "CDK18", "read-out": "enzyme activity", "action": "inhibitor", "concentration": "23.5 nM", "quantity": "remaining activity", "result": "89%"}
{"SMILES": "Fc1cccc(-n2cnc3c(NCc4nc5c(F)c(F)ccc5[nH]4)nc(N4CCOCC4)nc32)c1", "target": "CDK18", "read-out": "binding", "method": "competition with immobilised ligand", "concentration": "10 µM", "quantity": "binding vs control", "result": "37%"}
{"SMILES": "CN1CC(Oc2cnc(C#N)cc2-c2ccn3nc(NC(=O)C4CC4)cc3c2)C1", "target": "CDK18 with cyclin Y", "read-out": "enzyme activity", "action": "inhibitor", "concentration": "1 µM", "quantity": "inhibition", "result": "1%"}
{"SMILES": "Cc1ccc(C(=O)NCc2ccsc2)cc1C#Cc1cn(C(C)C)c2ncnc(N)c12", "target": "CDK18 with cyclin Y", "read-out": "enzyme activity", "action": "inhibitor", "concentration": "1 µM", "quantity": "activity vs control", "result": "82%"}
{"SMILES": "O=C(NS(=O)(=O)c1ccc(NCC2CCOCC2)c([N+](=O)[O-])c1)c1ccc(N2CCN(Cc3ccc(C(F)(F)F)cc3-c3ccc(Cl)cc3)CC2)cc1Oc1cnc2[nH]ccc2c1", "target": "CDK18", "read-out": "cell-free assay", "method": "competition with immobilised ligand", "concentration": "1 µM", "quantity": "remaining binding", "result": "100%"}
{"SMILES": "O=C(Nc1cnn(-c2csc(C(=O)NC3COC3)c2)c1)Nc1ccccc1Cl", "target": "CDK18 with cyclin Y", "read-out": "enzyme activity", "action": "inhibitor", "concentration": "5 µM", "quantity": "remaining activity", "result": "101%"}
{"SMILES": "COc1cc(Cl)c(C(=O)N[C@@H](CN[C@H]2CC[C@@H](N)CC2)Cc2ccc(C#N)cc2)cc1-c1ccc(CN[C@H](C)c2ccc(C)cc2)o1", "target": "CDK18 with cyclin Y", "read-out": "enzyme activity", "action": "inhibitor", "concentration": "1 µM", "quantity": "remaining activity", "result": "103%"}
{"SMILES": "O=[N+]([O-])c1cccc2[nH]c(CNc3nc(N4CCOCC4)nc4c3ncn4-c3ccsc3)nc12", "target": "CDK18", "read-out": "binding", "method": "competition with immobilised ligand", "concentration": "10 µM", "quantity": "binding vs control", "result": "62%"}
{"SMILES": "CSc1cccnc1N1CCN(Cc2nc3ccccc3[nH]2)CC1", "target": "CDK18", "read-out": "cell-free assay", "method": "competition with immobilised ligand", "concentration": "1 µM", "quantity": "remaining binding", "result": "100%"}
{"SMILES": "Cc1sc(C(=O)NC2COC2)cc1-n1cc(NC(=O)Nc2c(F)cccc2Cl)cn1", "target": "CDK18 with cyclin Y", "read-out": "enzyme activity", "action": "inhibitor", "concentration": "10 µM", "quantity": "remaining activity", "result": "119%"}
{"SMILES": "Nc1ncnc2occ(-c3ccc(NC(=O)Nc4cc(C(F)(F)F)ccc4F)cc3)c12", "target": "CDK18", "read-out": "cell-free assay", "action": "inhibitor", "concentration": "20 µM", "quantity": "remaining signal", "result": "0.1%"}
